Ba/F3 V617F tox – loss of viability in JAK2V617F-driven Ba/F3 cells | AID 1446 | Ba/F3 EpoR-JAK2V617F viability, ATP luminescence | inhibition, % at 5.6 µM | 220,000 tested, 1.1% active;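 active means inhibition above the campaign mean plus 3 SD over all tested compounds, cut at about 24% in these data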;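 further: cytokine-independent growth of Ba/F3 cells driven by EpoR plus mutant JAK2; 0% = DMSO-treated cells and 100% = JAK inhibitor I control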
APP transl inh – APP translation inhibition; 190,000 tested, 0.82% active; inhibition, % at 2 µM; SH-SY5Y APP 5'UTR-luciferase reporter, luminescence; AID 1285;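 active means inhibition above a set limit, derived from the sample mean plus 3 SD, cut at about 45% in these data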
bCat nuc transl – modulators of beta-catenin nuclear translocation; HeLa beta-catenin nuclear translocation, immunofluorescence imaging; nuclear translocation activity, % at 5 µM; 190,000 tested, 0.3% active;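 active means nuclear translocation activity above 50% at 5 µM, with a well cell count of 50 or more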;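 further: per-cell ratio of nuclear to cytoplasmic median beta-catenin stain intensity; plate controls were DMSO negative control for no effect and GSK-3 inhibitor IX positive control for full effect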
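Signal – beta-catenin immunofluorescence imaging with DAPI · Test system – human HeLa cell line · Dosing – 5 µM primary single dose, 0.1% DMSO, 0.02–20 µM confirmation series · Measure – % activation, nuclear-to-cytoplasmic median beta-catenin signal ratio per cell · Incubation – 24 h compound exposure at 37°C, 5% CO2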
MT stabilizer – stabilizes microtubules in HeLa cells; HeLa tubulin immunostaining HCS, 24 h; share of cells brighter than vehicle mean+2SD; AID 2205; 200,000 tested, 0.83% active; % tubulin-high responders, % at 10 µM;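 active means plate Z-score above 3 for both tubulin-high and condensed-nucleus cell shares, with cell loss under 80%, at 10 µM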;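 further: anti alpha tubulin signal scored within the nucleus-defined area of each cell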
BaF3 parental – counter-screen for JAK2V617F inhibitors: parental Ba/F3 viability inhibitors | 220,000 tested, 1.1% active | inhibition, % at 5.6 µM | CellTiter-Glo ATP luminescence;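 active means inhibition above a per-campaign cutoff, the mean inhibition of all tested compounds plus 3 SD, cut at about 27% in these data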;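 further: 0% = DMSO wells and 100% = JAK Inhibitor I control wells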
L major viab – Leishmania major promastigote growth inhibition. Leishmania major promastigotes, resazurin fluorescence viability. inhibition, % at 10 µM. 200,000 tested, 9% active. AID 1063; in the data active means inhibition above about 50%;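 further: promastigotes grown with compound for 44 hours at 28 °C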
* = called active by the depositor; x = no result given. Compounds with a hit are over-represented: about 9.6% of the library has one in this group of screens.

SMILES	Ba/F3 V617F tox	APP transl inh	bCat nuc transl	MT stabilizer	BaF3 parental	L major viab
Cc1ccc(N=C2NC(=O)/C(=C\c3ccc(C)s3)S2)cc1	-3.3	-18.0	2.1	6.3*	8.4	6.7
CCC(C)NC(=O)Cn1cnc([N+](=O)[O-])c1 (centres undefined)	-5.0	-8.6	-0.2	2.2	0.7	8.2
Cc1nc(-c2cc(-c3nc(-c4cc(C(F)(F)F)cc(C(F)(F)F)c4)no3)no2)cs1	-5.2	x	-3.6	x	-1.4	x
CCOC(=O)NC(=O)c1cn(Nc2ccccc2)c(=O)[nH]c1=O	-7.2	x	-3.3	x	1.4	x
Cc1ccccc1NC(=S)NC(C)C(c1ccccc1)N1CCN(C)CC1 (centres undefined)	0.4	-12.9	-2.8	3.2	7.2	-0.7
COc1cccc(C(C)NC(=O)Nc2ccccc2Cl)c1 (centres undefined)	-3.5	-17.3	0.7	4.7	-1.1	17.6
Cn1cccc1C(=O)NC(=O)COC(=O)c1cc(S(=O)(=O)N2CCCCC2)ccc1Cl	0.7	-14.6	0.0	3.7	8.3	-14.1
COc1cc(Nc2nc(-c3ccccc3)c3cc(C)ccc3n2)cc(OC)c1OC	1.5	-9.5	0.1	2.4	4.1	60.6*
COc1ccc(COCC(O)CN2CCC(CN3C(=O)c4cccc5cccc(c45)C3=O)CC2)cc1OC (centres undefined)	-1.3	16.6	x	6.2	10.2	21.8
N#Cc1ncc(Cl)c2ccccc12	-2.3	x	0.2	x	-3.8	x
CNc1cncc(C(=O)O)c1	5.2	0.2	-1.8	2.2	9.9	1.8
Cc1cccc(NC(=O)c2ccc([N+](=O)[O-])o2)c1C	4.6	5.4	-0.8	5.0	-7.8	97.2*
Cc1cncn1CCc1nc2c3ccccc3nc(SCC(=O)Nc3cccc(Cl)c3)n2n1	2.6	5.8	0.0	3.4	12.7	100.4*
CCN(c1ccc(NC(=O)c2ccc(Cl)nc2)cc1)C(C)C	77.4*	59.6*	27.0	23.2*	68.6*	16.4
CC1(C(=O)NNC(=S)NCc2ccco2)CC1(Cl)Cl (centres undefined)	-0.6	7.4	0.3	2.1	8.1	-4.9
O=S(=O)(c1cc(-c2nnc(-c3ccc(Br)cc3)o2)ccc1Br)N1CCCCCC1	-4.4	-6.5	-1.6	42.6*	-2.8	6.9
COc1ccccc1C(=O)O/N=C(\N)c1ccccc1Cl	-2.1	-49.3	-0.2	1.6	1.1	91.5*
COc1ccc(NN=Nc2nc3c([nH]2)c(=O)n(C)c(=O)n3C)cc1	1.1	x	0.2	x	-2.2	x
COc1cc(Cl)cc(/C=N/NC(N)=O)c1O	-0.5	8.9	0.8	3.6	4.3	-5.1
C=CCNC(=O)/C(C#N)=C\c1cc(Cl)c(OCC)c(OC)c1	1.7	-7.1	-3.1	5.9	3.4	85.5*
CCN(CC)Cc1cc2[nH]c3c4ccc(Cl)cc4ncc3c2cc1OC	0.2	x	0.0	x	-5.7	x
Cn1c(C2=C(O)CN(Cc3ccccc3)C2=N)[n+](C)c2ccccc21	-4.2	-46.5	0.2	2.4	-1.1	8.5
CCOc1ccccc1CN1C(=O)c2ccccc2C1C(=O)NC(C)CC (centres undefined)	-0.8	3.4	-4.5	1.6	5.9	84.4*
Cc1ccc(C(=O)N2CCN(C(=O)c3ccc(C)cc3)C2)cc1	0.1	5.6	-4.6	1.8	1.6	1.1
CCCN(CCC)S(=O)(=O)c1ccc(NC(=O)COc2ccccc2)cc1	-3.6	-4.7	x	1.8	1.2	97.9*
SMILES	Ba/F3 V617F tox	APP transl inh	bCat nuc transl	MT stabilizer	BaF3 parental	L major viab
O=C(c1ccc2c3c(cccc13)CC2)C1CCCN(Cc2cccnc2)C1 (centres undefined)	1.9	14.7	-1.7	3.5	5.0	95.8*
CSCCC(NS(=O)(=O)c1ccc(F)cc1)C(=O)NCc1ccc(S(N)(=O)=O)cc1 (centres undefined)	-2.1	x	0.3	x	-3.8	x
Cc1ccc(C)c(N2CCN(S(=O)(=O)c3cccc4cccnc34)CC2)c1	4.3	2.9	-0.6	3.8	5.3	65.6*
c1cnc2ccc(C(c3nnnn3C3CCCCC3)N3CCN(C4CCCCC4)CC3)cc2c1 (centres undefined)	36.6*	9.4	x	3.4	33.1*	98.8*
COc1ccccc1C1C=C(c2ccccc2)Nc2nnnn21 (centres undefined)	2.3	-70.4	-1.9	3.3	5.5	23.0
CC(=O)c1nnn(-c2nc(N)nc(N(c3ccccc3)c3ccccc3)n2)c1C	-0.4	10.8	1.1	5.9	4.8	91.7*
COc1ccc(NC(=S)NC(=O)CC(C)C)c(OC)c1	6.4	-5.6	-0.8	10.1	2.5	-4.4
O=C(c1cccc(NS(=O)(=O)c2ccc(F)c(F)c2)c1)N1CCN(Cc2ccccc2)CC1	-1.2	-2.5	-0.9	1.3	3.7	58.9*
CC1C/C(=N/Nc2nc3ccccc3[nH]2)CC(C)(C)C1 (centres undefined)	-2.1	-53.0	-1.0	2.8	5.0	84.9*
CCOC(=O)C1CCN(Cc2ccc(F)c(F)c2)CC1	-3.6	0.6	x	1.2	5.2	80.4*
c1ccc(CCCNCC2COc3ccccc3O2)cc1 (centres undefined)	1.1	72.9*	0.9	2.5	-0.3	91.1*
CCOC(=O)N1CCC(N2Cc3cccc(C(=O)NCc4ccc(OC)cc4)c3C2=O)CC1	0.9	-11.4	-2.8	2.4	5.6	70.0*
COc1ccc(CNC(=O)c2cc3c(=O)n4ccccc4nc3n(Cc3ccco3)c2=N)cc1	1.6	-2.1	x	1.9	6.6	44.8
COC(=O)c1ccc(C(=O)OC)c(NC(=O)CN(c2ccc3c(c2)OCO3)S(C)(=O)=O)c1	-2.0	-9.7	-2.0	0.9	-0.5	27.2
COc1ccc(/C=N/Nc2ncnc3sc4c(c23)CCCC4)cc1OC	-7.6	-13.2	-2.2	1.9	-2.9	-3.8
O=S1(=O)CC2N=C(N(Cc3ccc(F)cc3Cl)c3ccccc3F)SC2C1 (centres undefined)	-0.6	-9.4	-3.1	4.5	5.0	4.1
COc1cc2c(cc1OC)CN(C(=O)/C=C/c1cccs1)CC2	81.3*	x	120.1*	x	62.6*	x
Cc1ccc2nc(-c3ccc(NC(=S)NC(=O)C(C)C)cc3)sc2c1	-0.5	-120.5	-1.4	1.7	3.0	1.4
CCOc1ccc(NC(=O)c2cc3c(C)nc4ccccc4c3o2)cc1	-3.1	22.8	126.0*	17.0*	-0.2	-6.6
N#CCSc1nnc(SCC#N)s1	-6.5	x	0.0	x	-1.8	x
Cc1ccc(C(=O)c2cc([N+](=O)[O-])ccc2N2CCOCC2)cc1	5.1	93.2*	8.0	18.4*	5.0	46.0
CCN(Cc1ccccc1)S(=O)(=O)c1ccc(OC)c2ncccc12	-3.6	x	0.0	x	-2.2	x
CCOC(=O)N1CCN(C(=O)c2ccc(C)c(S(=O)(=O)Nc3ccccc3)c2)CC1	0.1	-7.0	-6.3	2.0	5.9	-0.1
CC1CCC(C(C)C)C2=C1C(C#N)(C#N)C(C#N)(C#N)C(c1ccccc1)N2 (centres undefined)	-2.6	-7.4	0.2	4.2	-0.5	99.7*

Screens (PubChem BioAssay)
